Source: PubChem
Shown are actives, neighbours in structure and some others; about 0.99% of the full set was active somewhere.
ABCG2 inh = inhibitors of human ABCG2 transporter, ABCB1 counter-screen; Q9UNQ0; IgMXP3 cells, JC-1 efflux, flow cytometry; inhibition, % at 6.6 µM; actives 0.1% (n = 190,000); AID 1325;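 active means inhibition above 80%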;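 further: 0% = DMSO and 100% = nicardipine control wells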
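Test system: IgMXP3 cells (ABCG2) mixed with DDAO far-red-labelled CCRF-Adr cells (ABCB1). Reagent: JC-1 transporter substrate. Compound dosing: single test compound dose, 6.6 µM final. Times: 10 min compound exposure, 25 °C. Detection: flow cytometry of retained JC-1 fluorescence. Read-out basis: efflux inhibition in percent versus controls. Controls: nicardipine and DMSO wells.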
Tn7 DDE FP = inhibitors of Tn7 peptide binding to human fibrin DD(E) | P02675 | FP displacement of FITC-Tn7 peptide from fibrin DD(E); 0% = median of compound wells per plate | actives 0.13% (n = 370,000) | inhibition, % at 8.3 µM | AID 720508;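 active means inhibition above the mean of compounds falling within the control limits plus 3 SD of them, cut at about 14% in these data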;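 further: 0% = plate median of compound wells and 100% = 10 µM Aha-Tn7 peptide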
Target sequence (P02675 whole entry, looked up): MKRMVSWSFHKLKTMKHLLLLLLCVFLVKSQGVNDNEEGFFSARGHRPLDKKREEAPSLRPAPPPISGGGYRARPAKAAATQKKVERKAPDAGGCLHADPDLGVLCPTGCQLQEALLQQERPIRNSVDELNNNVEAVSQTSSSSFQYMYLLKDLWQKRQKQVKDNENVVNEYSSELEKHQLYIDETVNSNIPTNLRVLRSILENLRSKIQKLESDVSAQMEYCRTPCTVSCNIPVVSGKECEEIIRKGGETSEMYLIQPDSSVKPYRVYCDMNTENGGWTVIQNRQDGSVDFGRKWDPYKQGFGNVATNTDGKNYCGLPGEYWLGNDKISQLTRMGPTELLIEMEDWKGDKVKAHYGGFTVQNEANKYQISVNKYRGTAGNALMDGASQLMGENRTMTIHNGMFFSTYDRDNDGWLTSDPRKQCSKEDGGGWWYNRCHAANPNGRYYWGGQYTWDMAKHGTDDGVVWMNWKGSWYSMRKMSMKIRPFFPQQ
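Assay system: Fibrin-DD(E) protein isolated from polymerized human fibrin clots; read-out basis: percent inhibition; medium: Tris/NaCl/CaCl2 buffer, pH 7.8; signal: FP measurement; incubation: 10 min plus 3 h, room temperature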
GRK2 inh = human GRK2 inhibition via aptamer displacement | actives 0.59% (n = 330,000) | inhibition of aptamer binding, % at 10 µM | bead flow cytometry, FAM-aptamer displacement from GRK2 | P25098;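 active means inhibition of aptamer binding above 40%, roughly 3 SD of noise, on plates passing a quality check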;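 further: median bead fluorescence of bound FAM aptamer so fluorescent compounds give negative values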
Ins promoter up = MIN6 insulin promoter up-regulation. MIN6 insulin promoter-GFP reporter, high-content imaging; hits give high values. z-score at 5 µM. actives 0.3% (n = 190,000);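 active means z-score above 3 at 5 µM with at least 500 cells counted in the well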
ABCB1 block = human ABCB1 inhibition, ABCG2 as counter-screen | P08183 | actives 0.067% (n = 190,000) | inhibition, % at 6.6 µM | CCRF-Adr cells, JC-1 efflux, flow cytometry | AID 1326; in the data active means inhibition above about 40%;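 further: 0% = vehicle and 100% = reference inhibitor; higher value means more JC-1 retained so stronger ABCB1 efflux block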
DDE Tn6 FP inh = DD(E)-Tn6 binding inhibition, primary FP screen; Fibrin DD(E) TRITC-Tn6 fluorescence polarization displacement; inhibition, % at 8.3 µM; actives 0.21% (n = 370,000); AID 720509;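 active means inhibition above a per-campaign cutoff: mean of compounds within control limits plus 3 SD, cut at about 15% in these data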;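 further: 0% = median of all compound wells on the plate and 100% = blocking peptide control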
GRK2 inh confirm = human GRK2 inhibition confirmation, cherry pick 1; shares compounds with GRK2 inh; actives 4% (n = 2,000); bead-bound GRK2, FAM-aptamer displacement, flow cytometry; aptamer displacement, % at 10 µM;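 active means aptamer displacement above 40%, near three times the noise of non-fluorescent compounds, on plates passing quality checks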;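 further: negative values mostly reflect intrinsic compound fluorescence rather than true enhancement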
Aptamer quench 1 = quenches fluorescent RNA aptamer, GRK2 hit artifact | shares compounds with GRK2 inh | Fluorescent RNA aptamer beads, quenching, flow cytometry; hits give high values | fluorescence change (kMESF span), kMESF (concentration not given with the values) | 110 tested, under 10 active | AID 504521;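 active means compounds whose bead fluorescence drops by more than 37 kMESF across the dose range, marking them as dye quenchers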
FAM quench CP1 = quenches fluorescent RNA aptamer, GRK2 hit artifact. shares compounds with GRK2 inh. Carboxyfluorescein RNA aptamer on beads, flow cytometry quenching; hits give low values. fluorescence response (% of DMSO), % at 10 µM. 2,000 tested, under 10 active. AID 504580;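 active means compounds that quench the bead-bound fluorescent RNA probe, cutting fluorescence to under half of the solvent control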;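 further: counterscreen run without GRK2 so only probe quenching by compound is measured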
GRK2 CP2 = human GRK2 inhibition confirmation, cherry pick 2; shares compounds with GRK2 inh; inhibition of aptamer binding, % at 10 µM; 360 tested, under 10 active; AID 504782; bead-bound GRK2, FAM-aptamer displacement, flow cytometry;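 active means inhibition of aptamer binding above 40%, about triple the noise seen with nonglowing compounds, on plates passing quality control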;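 further: negative values mostly come from compounds that fluoresce themselves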
FAM quench SP = counter-screen for GRK2 binding hits: quenchers of fluorescent RNA aptamer; fluorescence response vs DMSO, % at 10 µM; carboxyfluorescein RNA aptamer beads, flow cytometry quenching; hits give low values; 360 tested, under 10 active; AID 588494; shares compounds with GRK2 inh;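 active means response vs DMSO under 50%, meaning signal dropped by over half, treated as fluorescence quencher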;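 further: labelled aptamer on streptavidin beads without GRK2 as a quench counter-screen; 100% = bead fluorescence of DMSO wells and lower means quenching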
* = called active by the depositor; . = no result given.

SMILES	ABCG2 inh	Tn7 DDE FP	GRK2 inh	Ins promoter up	ABCB1 block	DDE Tn6 FP inh	GRK2 inh confirm	FAM quench CP1	others
Cc1cc2c(OCC(CNC(C)(C)C)OC(=O)c3ccccc3)cccc2[nH]1 (centres undefined)	.	-2	.	.	.	-1	.	.
Cc1ccc(NC(=O)CSc2nc3ccccc3c3nc4ccccc4n23)cc1	-1	2	0	-0.81	0	-2	.	.
CCOc1ccccc1C(=O)N[C@H](C(=O)Nc1nc2c(s1)CCCC2)C(C)C	9	8	43*	-0.16	3	0	1	97
Cc1c(C(=O)Nc2ccc(Br)cc2)cnn1C	8	1	0	0.18	0	4	.	.
Cc1cc(C(=O)NN=Cc2ccccc2C(=O)O)n[nH]1	.	6	.	.	.	8	.	.
COC(=O)c1ccc(N2CCc3ccccc32)c([N+](=O)[O-])c1	.	0	52*	.	.	-1	0	97
NS(=O)(=O)c1ccc(CCNC(=O)c2ccccc2-c2ccccc2)cc1	.	-7	82*	.	.	-1	-5	100
COc1cc(-c2nc(-c3ccc(NC(=O)c4ccc(Br)o4)cc3)no2)cc(OC)c1OC	-1	0	82*	.	0	3	-2	99
COC(=O)[C@]12C[C@H](CC(=O)NCc3ccc(C)o3)C(=O)N(CCc3ccc(OC)c(OC)c3)C1=C[C@H](C(C)(C)C)O[C@@H]2C	.	1	.	.	.	-4	.	.
COCCOC(=O)C1=C(C)N=C2SCCC(=O)N2C1c1cccs1 (centres undefined)	3	0	81*	.	2	-9	-1	96
C[C@H]1CCC2[C@](C)(CO)[C@@H](O)CC[C@]2(C)[C@@]12CCC(CO)(CCO)O2 (some centres undefined)	.	0	44*	.	.	2	.	.	GRK2 CP2=14;FAM quench SP=102
COc1cc(/C=C2\CCCc3c2nc2ccccc2c3C(=O)O)cc(Br)c1O	.	-2	0	.	.	5	.	.
CC(=O)c1cn(C)c(=O)c2ccccc12	.	4	2	0.07	.	2	.	.
O=C(CSc1nnc(COc2ccccc2)n1-c1ccccc1)Nc1ccc(S(=O)(=O)Nc2nccs2)cc1	.	-3	.	.	.	7	.	.
Nn1c(SCc2c(Cl)cccc2Cl)nnc1-c1n[nH]c2c1CCC2	.	-2	.	.	.	1	.	.
CS(=O)(=O)N[C@@H]1C[C@@H]2O[C@H](CO)CC[C@@H]2O[C@@H]1CCc1ccc(-c2ccccc2F)cc1	.	-4	.	.	.	-3	.	.
CCNc1nc(NCC)n2c(SCC(=O)Nc3ccccc3F)nnc2n1	.	-2	2	.	.	2	.	.
Cc1ccccc1CN1CCCCC(NC(=O)Cc2cccs2)C1=O (centres undefined)	.	4	.	.	.	7	.	.
COc1ccc([C@@H]2CC=C(C(=O)O)[C@H](c3ccc(Cl)cc3)N2S(=O)(=O)c2ccc(Cl)cc2)cc1	.	2	49*	.	.	-6	-6	101
COc1ccc(S(=O)(=O)Nc2ccc3c(c2)n(C)c(=O)n3C)cc1OC	.	-2	0	.	.	2	.	.
O=C(Nc1nc2ncccn2c1-c1ccc(C(F)(F)F)cc1)c1ccccc1	.	0	.	.	.	-4	.	.
CN(C)C(=O)CN(c1ccc2c(c1)OCO2)S(C)(=O)=O	-1	3	47*	3.6*	0	-8	4	103
O=[N+]([O-])c1ccc2nc(COCc3nc4ccccc4[nH]3)[nH]c2c1	.	-3	.	.	.	-2	.	.
CCCCNC(=O)CN1C(=O)NC2NC(=O)NC21 (centres undefined)	-1	4	98*	0.12	-1	1	3	97
COc1ccc(NC(=O)N(Cc2ccc3c(c2)OCO3)C2CC(=O)N(c3ccc(OC)cc3)C2=O)cc1 (centres undefined)	10	-1	99*	.	5	-9	1	101
SMILES	ABCG2 inh	Tn7 DDE FP	GRK2 inh	Ins promoter up	ABCB1 block	DDE Tn6 FP inh	GRK2 inh confirm	FAM quench CP1	others
COC(=O)[C@H](C(C)C)N1CCc2nnn(CC3CCCCC3)c2-c2ccccc2S1(=O)=O	.	1	.	.	.	-1	.	.
Cc1ccc(Cn2cc(CN(C3CC3)S(=O)(=O)c3ccccc3Br)nn2)cc1	.	-2	.	.	.	9	.	.
COc1cc2cc(CCOC(=O)N3CCCCC3)oc(=O)c2cc1OC	.	-3	42*	.	.	-1	-2	98
Nn1c(SCC(=O)Nc2cccc3ccccc23)nnc1-c1cc(-c2ccc(Cl)cc2)n[nH]1	.	2	.	.	.	6	.	.
COc1ccc(NC(=O)Nc2ccc3c(c2)C(=O)N([C@H](C)CO)C[C@H](C)[C@@H](CN(C)C(=O)Nc2ccc(OC)cc2)O3)cc1	.	0	4	.	.	12	.	.
COc1ccc(CNCC#Cc2cccnc2)c(OC)c1	.	3	.	.	.	-2	.	.
O=C(N/N=C/c1ccc([N+](=O)[O-])o1)C1CC1	3	3	83*	-0.02	0	-10	23	99
O=C(COC(=O)Cc1ccc(F)cc1)NCc1ccco1	3	6	52*	0.43	0	7	22	93
CCOC(=O)C1=C(C(F)(F)F)Nc2ncnn2C1c1cc(OC)ccc1OC (centres undefined)	2	1	0	0.09	0	1	.	.
CCN(Cc1ccccc1)c1c(C(=O)O)cnc2c1cnn2C	0	6	3	-0.06	0	0	.	.
COc1ccc(C2c3ccc(O)cc3Oc3ncn4nc(-c5ccco5)nc4c32)cc1OC (centres undefined)	.	3	57*	1.1	.	-2	3	99
CCOc1ccc(OCCC(=O)N2CCc3cc(OC)c(OC)cc3C2)cc1	.	-1	94*	.	.	4	-3	97
CNC(=O)c1ccsc1NC(=O)CS(=O)(=O)c1ccccc1	.	-1	1	.	.	-2	.	.	GRK2 CP2=11;FAM quench SP=100
